Experimental data: ChEMBL document CHEMBL1151261, “Antineoplastic agents. 509: synthesis of fluorcombstatin phosphate and related 3-halostilbenes(1)” (J Nat Prod, 2005)
Values after ≈ are worked out from the molar mass of the structure shown. Active and inactive are the calls of the source. The rule behind the calls is not given here.

Assays:
[1] = system: DU-145; experiment: Cytotoxicity against human DU145 cells after 48 hrs by sulforhodamine B assay; format: functional; settings: DU-145, 48 h
Method in brief: (§1)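 Human tumor lines exposed to compound for 48 h, then fixed with trichloroacetic acid and stained with sulforhodamine B (NCI standard protocol); optical density read on a microplate reader. GI50 is the concentration giving a 50% reduction in net protein increase, calculated from optical density data.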

[2] = system: Stenotrophomonas maltophilia; experiment: Antimicrobial activity against Stenotrophomonas maltophilia ATCC 13637 at 64 ug/mL after 24 hrs by broth microdilution assay; format: functional, organism-based
Method in brief: (§2)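 NCCLS bacterial broth microdilution (M7-A5). Overnight colonies diluted to about 5×10^5 CFU/mL final; 2-fold compound dilutions (DMSO stock) in cation-adjusted Mueller Hinton II broth; DMSO turbidity control; 35 °C without agitation, 24 h. MIC = lowest concentration with optically clear wells.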

[3] = system: P388; experiment: Cytotoxicity against mouse P388 cells after 48 hrs by Coulter particle counting; settings: P388, 48 h, read-out: ED50 (the source's name)
[4] = system: NCI-H460; experiment: Cytotoxicity against human NCI-H460 cells after 48 hrs by sulforhodamine B assay; format: functional; settings: NCI-H460, 48 h; method in brief: as §1
[5] = system: BXPC-3; experiment: Cytotoxicity against human BxPC3 cells after 48 hrs by sulforhodamine B assay; format: functional; settings: BXPC-3, 48 h; method in brief: as §1
[6] = system: Streptococcus pneumoniae; experiment: Antimicrobial activity against Streptococcus pneumoniae ATCC 6303 at 64 ug/mL after 24 hrs by broth microdilution assay; format: functional, organism-based
Method in brief: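 Streptococcus tested by NCCLS broth microdilution in cation-adjusted MHII broth with 3% lysed horse blood. Final inoculum about 5×10^5 CFU/mL; 2-fold compound dilutions from DMSO; DMSO turbidity control; 35 °C without agitation, 24 h. MIC = lowest concentration with no visible growth.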

[7] = system: Cryptococcus neoformans; experiment: Antimicrobial activity against Cryptococcus neoformans ATCC 90112 at 64 ug/mL after 72 hrs by broth microdilution assay; format: functional, organism-based
Method in brief: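 Yeast NCCLS broth microdilution (M27-A). Inoculum 0.5 to 2.5×10^3 CFU/mL; 2-fold dilutions in 0.165 M MOPS-buffered RPMI 1640, pH 7.0; compound from DMSO, DMSO-only turbidity control; 35 °C without agitation; read at 72 h (Cryptococcus). MIC = lowest concentration giving no visible growth.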

[8] = system: MCF7; experiment: Cytotoxicity against human MCF7 cells after 48 hrs by sulforhodamine B assay; format: functional; settings: MCF7, 48 h; method in brief: as §1
[9] = system: Enterobacter cloacae; experiment: Antimicrobial activity against Enterobacter cloacae ATCC 13047 at 64 ug/mL after 24 hrs by broth microdilution assay; format: functional, organism-based; method in brief: as §2
[10] = system: SF-268; experiment: Cytotoxicity against human SF268 cells after 48 hrs by sulforhodamine B assay; format: functional; settings: SF-268, 48 h; method in brief: as §1
[11] = system: Enterococcus faecalis; experiment: Antimicrobial activity against Enterococcus faecalis ATCC 29212 at 64 ug/mL after 24 hrs by broth microdilution assay; format: functional, organism-based; method in brief: as §2
[12] = system: Staphylococcus aureus; experiment: Antimicrobial activity against Staphylococcus aureus ATCC 29213 at 64 ug/mL after 24 hrs by broth microdilution assay; format: functional, organism-based; method in brief: as §2
[13] = system: Micrococcus luteus; experiment: Antimicrobial activity against Micrococcus luteus Presque Isle 456 at 64 ug/mL after 24 hrs by broth microdilution assay; format: functional, organism-based; method in brief: as §2
[14] = system: Escherichia coli; experiment: Antimicrobial activity against Escherichia coli ATCC 25922 at 64 ug/mL after 24 hrs by broth microdilution assay; format: functional, organism-based; method in brief: as §2
[15] = system: KM-20L2; experiment: Cytotoxicity against human KM20L2 cells after 48 hrs by sulforhodamine B assay; format: functional; settings: KM-20L2, 48 h; method in brief: as §1
[16] = system: Neisseria gonorrhoeae; experiment: Antimicrobial activity against Neisseria gonorrhoeae ATCC 49226 at 64 ug/mL after 24 hrs by broth microdilution assay; format: functional, organism-based
Method in brief: (§3)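 Neisseria tested by NCCLS broth microdilution in gonococcal typing broth. Final inoculum about 5×10^5 CFU/mL; 2-fold compound dilutions from DMSO; DMSO turbidity control; 37 °C with 5% CO₂ without agitation, 24 h. MIC = lowest concentration with no visible growth.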

[17] = system: Candida albicans; experiment: Antimicrobial activity against Candida albicans ATCC 90028 at 64 ug/mL after 48 hrs by broth microdilution assay; format: functional, organism-based
Method in brief: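 Yeast NCCLS broth microdilution (M27-A). Inoculum 0.5 to 2.5×10^3 CFU/mL; 2-fold dilutions in 0.165 M MOPS-buffered RPMI 1640, pH 7.0; compound from DMSO, DMSO-only turbidity control; 35 °C without agitation; read at 48 h (Candida). MIC = lowest concentration giving no visible growth.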

[18] = system: Neisseria gonorrhoeae; experiment: Antimicrobial activity against Neisseria gonorrhoeae ATCC 49226 after 24 hrs by broth microdilution assay; format: functional; settings: ATCC 49226, 24 h; method in brief: as §3
[19] = system: Micrococcus luteus; experiment: Antimicrobial activity against Micrococcus luteus Presque Isle 456 after 24 hrs by broth microdilution assay; format: functional; method in brief: as §2
[20] = Displacement of [3H]colchicine from tubulin
Method in brief: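 [3H]colchicine binding with 1.0 μM tubulin, 5.0 μM [3H]colchicine and inhibitor at 1.0 μM.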

[21] = Inhibition of tubulin polymerization
Method in brief: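 Turbidimetry at 350 nm. Compound at varying concentrations preincubated with 10 μM (1.0 mg/mL) purified tubulin, chilled on ice, then 0.4 mM GTP added and polymerization followed at 30 °C. Extent of polymerization at 20 min measured.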

| Structure (SMILES) | GI50 [1] [µg/mL] | Activity [2] | EC50 [3] [µg/mL] | GI50 [4] [µg/mL] | GI50 [5] [µg/mL] | Activity [6] | Activity [7] | GI50 [8] [µg/mL] | Activity [9] | GI50 [10] [µg/mL] | Activity [11] | Activity [12] | Activity [13] | Activity [14] | GI50 [15] [µg/mL] | Activity [17] | further results |
| --- | --- | --- | --- | --- | --- | --- | --- | --- | --- | --- | --- | --- | --- | --- | --- | --- | --- |
| COc1ccc(/C=C/c2cc(Br)c(OC)c(OC)c2)cc1O | 0.13 (≈ 0.356 µM) | inactive | 0.0174 (≈ 0.0476 µM) | 0.15 (≈ 0.411 µM) | 1.6 (≈ 4.38 µM) | inactive | inactive | 0.14 (≈ 0.383 µM) | inactive | 0.18 (≈ 0.493 µM) | inactive | inactive | inactive | inactive | 1.2 (≈ 3.29 µM) | inactive | Activity [16]: inactive |
| COc1ccc(/C=C\c2cc(F)c(OC)c(OC)c2)cc1OP(=O)(O)O | – | inactive | – | – | – | inactive | inactive | – | inactive | – | inactive | inactive | inactive | inactive | – | inactive | – |
| COc1ccc(/C=C\c2cc(Br)c(OC)c(OC)c2)cc1O | 0.00082 (≈ 0.00225 µM) | inactive | 0.0021 (≈ 0.00575 µM) | 0.00038 (≈ 0.00104 µM) | 0.64 (≈ 1.75 µM) | inactive | inactive | 0.00046 (≈ 0.00126 µM) | inactive | 0.0005 (≈ 0.00137 µM) | inactive | inactive | – | inactive | 0.59 (≈ 1.62 µM) | inactive | MIC [18]: 32 µg/mL (≈ 87.6 µM); MIC [19]: 32 µg/mL (≈ 87.6 µM); Activity [20]: 89%; IC50 [21]: 1500 nM |
